Data reported in ChEMBL document CHEMBL4152210, “Design, synthesis, anti-lung cancer activity, and chemosensitization of tumor-selective MCACs based on ROS-mediated JNK pathway activation and NF-κB pathway inhibition” (Eur J Med Chem, 2018).

Columns and labels:
[1] = Selectivity index, ratio of IC50 for human HL7702 cells to IC50 for human NCI-H1975 cells; format: toxicity
Method in brief: (§1)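 Selectivity index taken as the logarithm of the ratio of the HL7702 IC50 to the cancer-line IC50. […] Not calculated when an IC50 was lacking.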

[2] = Selectivity index, ratio of IC50 for human HL7702 cells to IC50 for human A549 cells; format: toxicity; method in brief: as §1
NCI-H1975 = experiment: Cytotoxicity against human NCI-H1975 cells assessed as reduction in cell viability after 72 hrs by MTT assay; format: functional, cell-based; conditions: NCI-H1975, 72 h
Method in brief: (§2)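 Cells in RPMI 1640 with 10% heat-inactivated FBS and penicillin/streptomycin at 37 °C, 5% CO2. Seeded at 4000 per well, adhered overnight, then exposed to graded compound concentrations in triplicate wells for 72 h. MTT (5 mg/mL stock) added for 4 h, dissolved in DMSO, A490 read. IC50 is the concentration reducing viability by 50% versus untreated control.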

[3] = Selectivity index, ratio of IC50 for human HL7702 cells to IC50 for human NCI-H1650 cells; format: toxicity; method in brief: as §1
[4] = Selectivity index, ratio of IC50 for human HL7702 cells to IC50 for human H460 cells; format: toxicity; method in brief: as §1
NCI-H460 = experiment: Cytotoxicity against human H460 cells assessed as reduction in cell viability after 72 hrs by MTT assay; format: functional, cell-based; conditions: NCI-H460, 72 h; method in brief: as §2
NCI-H1650 = experiment: Cytotoxicity against human NCI-H1650 cells assessed as reduction in cell viability after 72 hrs by MTT assay; format: functional, cell-based; conditions: NCI-H1650, 72 h; method in brief: as §2
L02 = experiment: Cytotoxicity against human HL7702 cells assessed as reduction in cell viability after 72 hrs by MTT assay; format: cell-based; conditions: L02, 72 h; method in brief: as §2
A549 [5] = experiment: Cytotoxicity against human A549 cells assessed as reduction in cell viability after 72 hrs by MTT assay; format: functional, cell-based; conditions: A549, 72 h; method in brief: as §2
A549 [6] = experiment: Anticlonogenic activity against human A549 cells assessed as inhibition of clonogenic growth at 3 uM incubated for 2 days followed by replacement of growth media and measured after 8 days by crystal violet staining-based assay relative to control; format: functional
Method in brief: (§3)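 A549 cells grown in 1640 medium with 10% heat-inactivated FBS at 37 °C, 5% CO2. Seeded at 1000 cells per well, then exposed to drug or left untreated. Medium, with or without drug, replaced after 2 days. 8 days later colonies fixed with 1% methanol and 1% formaldehyde, stained with 0.5% crystal violet and photographed. Percent inhibition expressed relative to control.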

A549 [7] = experiment: Anticlonogenic activity against human A549 cells assessed as inhibition of clonogenic growth at 9 uM incubated for 2 days followed by replacement of growth media and measured after 8 days by crystal violet staining-based assay relative to control; format: functional; method in brief: as §3

Row | Structure (SMILES) | log(RatioIC50) [1] | log(RatioIC50) [2] | IC50 (NCI-H1975) [µM] | log(RatioIC50) [3] | log(RatioIC50) [4] | IC50 (NCI-H460) [µM] | IC50 (NCI-H1650) [µM] | IC50 (L02) [µM] | IC50 (A549 [5]) [µM] | inhibition at 3 µM (A549 [6]) [%] | inhibition at 9 µM (A549 [7]) [%]
1 | CCC(=O)N1C/C(=C\c2cc(OC)c(OC)c(OC)c2)C(=O)/C(=C/c2cc(OC)c(OC)c(OC)c2)C1 | 0.39 | 0.72 | 1.7 | -0.02 | 0.19 | 2.7 | 4.4 | 4.2 | 0.8 | – | –
2 | O=c1[nH]cc(F)c(=O)[nH]1 [FLUOROURACIL] | – | – | – | – | – | – | – | – | – | 38 | 70
3 | COc1cc(/C=C2\CNC/C(=C\c3cc(OC)c(OC)c(OC)c3)C2=O)cc(OC)c1OC | 0.28 | 0.8 | 4 | 0.26 | 0.7 | 1.5 | 4.2 | 7.6 | 1.2 | – | –
4 | O=C1/C(=C/c2ccccc2F)CNC/C1=C\c1ccccc1F | 0.59 | 0.33 | 1.3 | 0.48 | 0.63 | 1.2 | 1.7 | 5.1 | 2.4 | – | –
5 | Cc1ccc2nc(NCCN)c3ncc(C)n3c2c1 [BMS-345541] | 0.28 | 0.25 | 8 | 0.22 | 0.74 | 2.8 | 9.3 | 15.3 | 8.6 | – | –
6 | COc1ccc(/C=C2\CN(C)C/C(=C\c3ccc(OC)c(OC)c3)C2=O)cc1OC | 0.44 | 1.15 | 6.6 | 0.31 | 0.77 | 3.1 | 9 | 18.2 | 1.3 | – | –
7 | COc1cc(/C=C2\CN(C(=O)C(C)C)C/C(=C\c3cc(OC)c(OC)c(OC)c3)C2=O)cc(OC)c1OC | 0.81 | 1.18 | 1.9 | 0.05 | 0.79 | 2 | 10.8 | 12.2 | 0.8 | – | –
8 | COc1ccc(/C=C2\CNC/C(=C\c3ccc(OC)c(OC)c3)C2=O)cc1OC | 0.17 | 0.72 | 10.3 | -0.04 | 0.37 | 6.4 | 16.7 | 15.1 | 2.9 | – | –
9 | CCN1C/C(=C\c2cc(OC)c(OC)c(OC)c2)C(=O)/C(=C/c2cc(OC)c(OC)c(OC)c2)C1 | 0.29 | 0.48 | 6.5 | 0.19 | 0.42 | 4.9 | 8.2 | 12.8 | 4.2 | – | –
10 | COc1cc(/C=C2\CN(C(=O)c3ccccc3F)C/C(=C\c3cc(OC)c(OC)c(OC)c3)C2=O)cc(OC)c1OC | 0.5 | 0.8 | 1.4 | 0.36 | 0.47 | 1.5 | 1.9 | 4.4 | 0.7 | – | –
11 | COc1cc(/C=C/C(=O)CC(=O)/C=C/c2ccc(O)c(OC)c2)ccc1O [CURCUMIN] | 0.71 | 0.02 | 1.4 | -0.45 | -0.07 | 8.5 | – | 7.2 | 6.8 | – | –
12 | COc1cc(/C=C2\CN(C(=O)CCC(=O)O)C/C(=C\c3cc(OC)c(OC)c(OC)c3)C2=O)cc(OC)c1OC | – | – | > 60 | – | – | > 60 | > 60 | > 60 | 17.9 | – | –
13 | CCCN1C/C(=C\c2ccc(OC)c(OC)c2)C(=O)/C(=C/c2ccc(OC)c(OC)c2)C1 | 0.27 | 0.7 | 11.2 | 0.12 | 0.71 | 4.1 | 16 | 21 | 4.2 | – | –
14 | CCN1C/C(=C\c2ccc(OC)c(OC)c2)C(=O)/C(=C/c2ccc(OC)c(OC)c2)C1 | 0.06 | 0.43 | 8.5 | -0.09 | 0.43 | 3.6 | 12 | 9.8 | 3.6 | – | –
